# What was measured:
# HFF = assay: Cytotoxicity for the compound was determined in uninfected stationary human foreskin fibroblasts (HFF) cells.; assay type: functional, cell-based
# In short: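 Stationary HFF monolayers not affected by virus in the HCMV plaque assay were examined microscopically for cytotoxicity. Visual scoring was done at the time of plaque enumeration, after 10–12 days at 37 °C. IC50 came from regression against log concentration.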
# KB = assay: Cytotoxicity for the compound was determined by the inhibition of the growing KB cells.; assay type: functional, cell-based; conditions: Homo sapiens
# In short: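 KB cell growth was measured over two population doublings. Cells were plated at 3000–5000/well, cultured overnight, then compound was added in quadruplicate at 6–8 concentrations for 48 h at 37 °C in CO₂. Cells were fixed in 95% ethanol, stained with 0.1% crystal violet, eluted with 0.1 N HCl/ethanol and read at 570 nm. IC50 came from regression vs. log concentration. The positive control was 2-acetylpyridine thiosemicarbazone.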
# Human alphaherpesvirus 1 = assay: Compound was evaluated for the antiviral activity by their capacity to inhibit the replication of HSV-1 virus; assay type: functional, organism-based
# In short: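 HSV-1 (KOS strain) ELISA in BSC-1 cells, 10 000 cells/well in MEM(E) + 10% calf serum, after overnight culture at 37 °C. Drug was added in quadruplicate with 100 pfu/well virus and incubated 3 days at 37 °C. Detection used HRP-conjugated rabbit anti-HSV-1 with TMB substrate, read at 450/570 nm. IC50 came from regression of % absorbance reduction vs. log concentration. Acyclovir was the positive control.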
# Human betaherpesvirus 5 = assay: Compound was evaluated for antiviral activity by their capacity to inhibit replication of HCMV virus; assay type: functional, organism-based
# In short: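 Towne strain HCMV (plaque-purified isolate P₀) plaque reduction in HFF cells in 24-well dishes, ~100 pfu/cm² cell sheet. After adsorption, compound in growth medium was added at 4–8 concentrations in duplicate wells. Incubation was 10–12 days at 37 °C, then crystal violet fixation/staining and microscopic plaque counts. IC50 came from linear regression of % plaque reduction vs. log concentration. Ganciclovir served as positive control.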
Structure (SMILES),IC50 (HFF),IC50 (KB),IC50 (Human alphaherpesvirus 1),IC50 (Human betaherpesvirus 5)
Nc1nc2c(ncn2COC(CO)CO)c(=O)[nH]1 [GANCICLOVIR],> 100 µM,> 100 µM,1.8 µM,–
CCOC(=O)c1nc([C@@H]2O[C@H](CO)[C@@H](O)[C@H]2O)c(N)nc1Cl,> 100 µM,> 100 µM,> 100 µM,> 100 µM
OC[C@H]1O[C@@H](c2ncc(Cl)nc2Cl)[C@H](O)[C@@H]1O,> 100 µM,–,–,70 µM
NC(=O)c1nc([C@@H]2O[C@H](CO)[C@@H](O)[C@H]2O)c(N)nc1Cl,> 100 µM,> 100 µM,> 100 µM,> 100 µM
CCOC(=O)c1nc([C@@H]2O[C@H](CO)[C@@H](O)[C@H]2O)c(NC)nc1Cl,> 100 µM,> 100 µM,> 100 µM,> 100 µM
COc1nc(Cl)c(C(N)=O)nc1[C@@H]1O[C@H](CO)[C@@H](O)[C@H]1O,> 100 µM,> 100 µM,> 100 µM,> 100 µM
CCOc1nc(Cl)c(C(N)=O)nc1[C@@H]1O[C@H](CO)[C@@H](O)[C@H]1O,> 100 µM,> 100 µM,> 100 µM,> 100 µM
CCOC(=O)c1nc([C@@H]2O[C@H](CO)[C@@H](O)[C@H]2O)c(Cl)nc1Cl,3.2 µM,20 µM,20 µM,3.2 µM
